Screening results deposited in PubChem BioAssay by Broad Institute.
Shown is part of a subset that was picked to be rich in hits.
T cruzi intra = inhibitors of intracellular Trypanosoma cruzi; AID 651903; intracellular Trypanosoma cruzi in host cells, plate reader; activity score (inhibition), % at 5.01 µM; 4.9% of 22,000 active; in the data active means activity score above about 55%; inconclusive means no clear call, values can overlap the other calls;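 further: parasites and compound incubated about four days before reading; 0% = median of neutral control wells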
A1 apoptosis 2 = blocks A1, raising caspase activity; MEF A1-2A-BIM cells, caspase-Glo luminescence, 3 h; percent of clofoctol response, DMSO zero; caspase activation, % (no concentration beside the values); 24,000 tested, under 10 active; AID 2465; in the data active means caspase activation above about 5.9%; inconclusive means no clear call, values can overlap the other calls; inactive means below about 2.2%
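Material: mouse embryonic fibroblasts co-expressing A1 and BIM (A1-2A-BIM), primed for A1 dependence / Quantity: 2500 cells/well / Buffer or medium: RPMI-1640 growth medium with 10% FBS / Doses: 50 nL compound per well, pinned / Schedule: 3 h compound exposure at 37 °C / Signal: Caspase-Glo luminescence (DEVD substrate) / Measure: Caspase-3/7 activation, seen as rise in luminescence signal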
INS-1E rescue = rescue of cytokine-induced death in INS-1E beta cells. INS-1E cytokine-induced death, ATP luminescence, 48 h; normalised: neutral wells 0, positive control 100. protection from cytokine-induced ATP loss, % at 10 µM. 0.1% of 20,000 active;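 active means mean replicate protection from cytokine-induced ATP loss at least 50% and at least 75% of replicates each reaching 50%; inconclusive means meets only one of the two criteria, mean or replicate share; inactive means fails both the mean and replicate share criteria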
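Material: INS-1E rat cells; Quantity: 8000 cells/well; Buffer or medium: phenol-red-free RPMI with 5% fetal bovine serum; Probe or stimulus: cytokine cocktail of IFN-γ, TNF-α and IL-1β; Compound dosing: single test concentration per compound, delivered by pin transfer; Incubation: 48 h co-treatment, 10 min post-lysis read; Signal: CellTiter-Glo luminescence.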
Starred values were filed as active, the others as inactive.

What do the screens show for `C[C@@H]1CN([C@H](C)CO)C(=O)c2cccc(NC(=O)c3nc4ccccc4s3)c2O[C@@H]1CN(C)CC1CCCCC1`?
T cruzi intra: 13; INS-1E rescue: -48

What do the screens show for `CO/N=[N+](\[O-])N(C)CC(C)O` (centres undefined)?
A1 apoptosis 2: 1

Results for COc1cc(Br)cc(/C=N/NC(=O)c2ccccc2O)c1O ?
T cruzi intra: 79*; A1 apoptosis 2: -13; INS-1E rescue: -125

What do the screens show for `C[C@@H]1CCCCO[C@H](CN(C)S(=O)(=O)c2ccccc2)[C@@H](C)CN([C@@H](C)CO)C(=O)c2cc(NC(=O)Nc3ccc(C(F)(F)F)cc3)ccc2O1`?
A1 apoptosis 2: 1

What do the screens show for `C[C@@H]1CN([C@@H](C)CO)C(=O)Cc2cc(NC(=O)Nc3ccc(C(F)(F)F)cc3)ccc2O[C@H]1CN(C)Cc1ccc(Cl)c(Cl)c1`?
A1 apoptosis 2: -1

What do the screens show for `O=C(O)C1=C[C@@H](c2ccc(C(F)(F)F)cc2)C[C@@H](OCc2ccc(CO)cc2)O1`?
A1 apoptosis 2: 0

What do the screens show for `CC(C)NC(=O)Nc1ccc2c(c1)C(=O)N([C@H](C)CO)C[C@@H](C)[C@@H](CN(C)Cc1ccc(C(=O)O)cc1)OCCCC[C@@H](C)O2`?
A1 apoptosis 2: 0

What do the screens show for `Cc1ccc(S(=O)(=O)N(C)C[C@H]2Oc3ccc(NC(=O)Nc4ccc(C(F)(F)F)cc4)cc3CC(=O)N([C@H](C)CO)C[C@H]2C)cc1`?
T cruzi intra: 64*; A1 apoptosis 2: 0; INS-1E rescue: -5

Results for C[C@H](CO)N1C[C@H](C)[C@H](CN(C)Cc2ccncc2)Oc2ccc(NC(=O)Cc3cn(C)c4ccccc34)cc2C1=O ?
T cruzi intra: 21; INS-1E rescue: -2

What do the screens show for `Cc1ccc(S(=O)(=O)N(C)C[C@H]2Oc3ccc(NS(=O)(=O)c4ccc(Cl)cc4)cc3C(=O)N([C@@H](C)CO)C[C@@H]2C)cc1`?
T cruzi intra: 8; INS-1E rescue: 4

What do the screens show for `C[C@@H]1CN([C@H](C)CO)C(=O)Cc2cc(NC(=O)Nc3ccc(C(F)(F)F)cc3)ccc2O[C@@H]1CN(C)Cc1ccc(Cl)c(Cl)c1`?
T cruzi intra: 65*; INS-1E rescue: -15

Results for Cc1ccc(S(=O)(=O)N(C)C[C@H]2Oc3c(NC(=O)c4nc5ccccc5s4)cccc3C(=O)N([C@@H](C)CO)C[C@@H]2C)cc1 ?
T cruzi intra: 75*; INS-1E rescue: -12

How did C[C@H](CO)N1C[C@H](C)[C@H](CN(C)S(=O)(=O)c2cccs2)Oc2c(NC(=O)c3cnccn3)cccc2C1=O do in these assays?
T cruzi intra: 69*; INS-1E rescue: 0

Results for CNC[C@@H]1Oc2ccc(NC(=O)Nc3ccc(OC)cc3)cc2C(=O)N([C@H](C)CO)C[C@@H]1C ?
T cruzi intra: -27; A1 apoptosis 2: 2; INS-1E rescue: -1

What do the screens show for `CC(C)NC(=O)N(C)C[C@H]1Oc2ccc(NC(=O)Cc3cn(C)c4ccccc34)cc2C(=O)N([C@H](C)CO)C[C@@H]1C`?
T cruzi intra: -5; A1 apoptosis 2: -1

Results for C[C@@H]1CN([C@H](C)CO)C(=O)Cc2cc(NC(=O)Nc3cccc4ccccc34)ccc2O[C@H]1CN(C)Cc1ccccc1 ?
T cruzi intra: 79*; INS-1E rescue: -7

What do the screens show for `Cc1ccc(S(=O)(=O)Nc2ccc3c(c2)C(=O)N([C@H](C)CO)C[C@@H](C)[C@H](CN(C)Cc2ccc(C(F)(F)F)cc2)OCCCC[C@H](C)O3)cc1`?
A1 apoptosis 2: 0

Results for COc1ccc(NC(=O)Nc2cccc3c2O[C@@H](CN(C)S(=O)(=O)c2ccc(F)cc2)[C@H](C)CN([C@@H](C)CO)C3=O)cc1 ?
T cruzi intra: 3; A1 apoptosis 2: 0; INS-1E rescue: 0

What do the screens show for `C[C@@H]1CCCCO[C@H](CN(C)C(=O)Nc2ccc(C(F)(F)F)cc2)[C@@H](C)CN([C@H](C)CO)C(=O)c2cc(NC(=O)Cc3ccccc3)ccc2O1`?
T cruzi intra: 71*; A1 apoptosis 2: -2; INS-1E rescue: -20

Results for CC(C)NC(=O)Nc1cccc2c1O[C@H](CN(C)Cc1ccc(Cl)c(Cl)c1)[C@H](C)CN([C@@H](C)CO)C2=O ?
T cruzi intra: -3; A1 apoptosis 2: 0; INS-1E rescue: -8

How did C[C@H](CO)N1C[C@H](C)[C@@H](CN(C)Cc2ccc(Cl)c(Cl)c2)Oc2c(NC(=O)c3nc4ccccc4s3)cccc2C1=O do in these assays?
T cruzi intra: 69*; A1 apoptosis 2: 0; INS-1E rescue: -28

Results for C[C@H](CO)N1C[C@H](C)[C@@H](CN(C)Cc2ccc3c(c2)OCO3)Oc2ccc(N(C)C)cc2CC1=O ?
A1 apoptosis 2: 0

Results for C[C@@H]1CN([C@@H](C)CO)C(=O)c2cc(NC(=O)NC3CCCCC3)ccc2O[C@H]1CN(C)C(=O)Nc1ccc(C(F)(F)F)cc1 ?
T cruzi intra: 1; A1 apoptosis 2: 0; INS-1E rescue: -4

What do the screens show for `C[C@H]1CN([C@@H](C)CO)C(=O)c2cccc(NC(=O)Nc3ccc(F)cc3)c2O[C@@H]1CN(C)Cc1ccc(C(=O)Nc2ccccc2N)cc1`?
T cruzi intra: 67*; A1 apoptosis 2: 0; INS-1E rescue: 4

How did COc1ccc(NC(=O)Nc2cccc3c2O[C@H](CN(C)Cc2ccncc2)[C@H](C)CN([C@@H](C)CO)C3=O)cc1 do in these assays?
T cruzi intra: -18; A1 apoptosis 2: 0; INS-1E rescue: 1

Results for Cc1ccc(S(=O)(=O)Nc2ccc3c(c2)CC(=O)N([C@H](C)CO)C[C@@H](C)[C@@H](CN(C)S(=O)(=O)c2cccs2)O3)cc1 ?
T cruzi intra: 68*; A1 apoptosis 2: 0; INS-1E rescue: -10

Results for COc1ccc(NC(=O)Nc2ccc3c(c2)CC(=O)N([C@H](C)CO)C[C@H](C)[C@H](CN(C)Cc2ccc(Cl)c(Cl)c2)O3)cc1 ?
T cruzi intra: 2; A1 apoptosis 2: 2; INS-1E rescue: -18

What do the screens show for `Cc1noc(C)c1S(=O)(=O)Nc1ccc2c(c1)CC(=O)N([C@H](C)CO)C[C@H](C)[C@H](CN(C)C(=O)NC1CCCCC1)O2`?
T cruzi intra: -8; INS-1E rescue: 6

How did C[C@@H]1CN([C@H](C)CO)C(=O)c2cccc(NC(=O)Nc3ccc4c(c3)OCO4)c2O[C@H]1CN(C)Cc1ccc(C(F)(F)F)cc1 do in these assays?
T cruzi intra: 9; A1 apoptosis 2: 0; INS-1E rescue: -7
